Activity calls are given as the source filed them. The rule behind the calls is not given here.
Columns and labels:
[1] = Cytotoxicity against Swiss mouse primary cardiac cells assessed as reduction in cell viability incubated for 24 hrs by PrestoBlue dye based colorimetry
[2] = target: T1, UDP-glucuronosyltransferases (UGTs) (Homo sapiens, UniProt O60656+O75310+O75795+P06133+P0DTE4+P0DTE5+P16662+P19224+P22309+P22310+P35503+P35504+P36537+P54855+Q6UWM9+Q9BY64+Q9HAW7+Q9HAW8+Q9HAW9); test: Drug metabolism in human liver S9 fraction assessed as UGT-mediated metabolism by measuring compound remaining at 5 uM incubated for 15 mins in presence of UDPGA by UPLC-MS analysis; format: ADME, subcellular; conditions: read-out: Stability
Outline: (§1)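 Compound incubated with male mouse, rat, dog or pooled human S9 fractions, with NADPH (phase I) or […], sampled at 0, 15, 30 and 60 min. Read-out is percent parent remaining. Two independent experiments of two biological replicates; diclofenac and fluconazole used as assay controls.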

Trypanosoma cruzi [3] = test: Antitrypanosomal activity against Trypanosoma cruzi Tulahuen CL2 amastigotes infected in human MRC5 SV2 cells incubated for 7 days by chlorophenol red beta-D-galactopyranoside substrate based spectrophotometric assay; format: functional, organism-based; conditions: Tulahuen CL2, MRC-5 SV2, 168 h
Outline: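 Intracellular amastigotes of β-galactosidase-expressing Tulahuen strain grown in MRC-5 fibroblast host cells. EC50 in μM given as mean and SEM of two or three independent experiments; some values come from a single determination.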

Cytochrome P450 [4] = target: T2, Cytochrome P450 (Homo sapiens, UniProt P04798+P05177+P05181+P08684+P10632+P10635+P11509+P11712+P13584+P20813+P20815+P20853+P24462+P24903+P33260+P33261+P51589+P78329+P98187+Q02928+Q08477+Q16678+Q16696+Q5TCH4+Q6VVX0+Q7Z449+Q8TAV3+Q96SQ9+Q9HB55); test: Drug metabolism in human liver S9 fraction assessed as CYP450-mediated metabolism by measuring parent compound remaining at 5 uM incubated for 15 mins in presence of NADPH by UPLC-MS analysis; format: ADME, subcellular; conditions: read-out: Stability; outline: as §1
[5] = target: T1, UDP-glucuronosyltransferases (UGTs); test: Drug metabolism in human liver S9 fraction assessed as UGT-mediated metabolism by measuring compound remaining at 5 uM measured immediately in presence of UDPGA by UPLC-MS analysis; format: ADME, subcellular; conditions: read-out: Stability; outline: as §1
Trypanosoma cruzi [6] = test: Antitrypanosomal activity against bloodstream form of Trypanosoma cruzi Y trypomastigotes measured after 24 hrs by Neubauer chamber-based light microscopic analysis; format: functional, organism-based
Cytochrome P450 [7] = target: T2, Cytochrome P450; test: Drug metabolism in human liver S9 fraction assessed as CYP450-mediated metabolism by measuring parent compound remaining at 5 uM incubated for 30 mins in presence of NADPH by UPLC-MS analysis; format: ADME, subcellular; conditions: read-out: Stability; outline: as §1
[8] = Toxicity in Swiss Webster mouse infected with Trypanosoma cruzi Y trypomastigotes assessed as body weight loss at 25 mg/kg, po administered twice daily via gavage for 5 days starting from 5 days post-infection and measured daily up to 40 days post-infection; format: organism-based; conditions: in vivo
Outline: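 Male Swiss Webster mice were infected i.p. with 10⁴ Y-strain trypomastigotes and treated by oral gavage for 5 days from 5 dpi. Regimens were 25 mg/kg b.i.d. (10% EtOH/citrate vehicle) or benznidazole 100 mg/kg s.i.d. Body weight and visual clinical signs were monitored, with daily mortality checks up to 40 dpi. There were six mice per group.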

[9] = Drug metabolism in mouse liver microsomes assessed as CYP450-mediated metabolism by measuring parent compound remaining at 5 uM incubated for 15 mins in presence of NADPH by UPLC-MS analysis; format: ADME; conditions: read-out: Stability; outline: as §1
Trypanosoma cruzi [10] = test: Antitrypanosomal activity against Trypanosoma cruzi Y amastigotes infected in Swiss mouse primary cardiac cells replenished for every 48 hrs for 168 hrs by geimsa staining based assay; format: functional, organism-based
Outline: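 Primary mouse cardiac cells infected 24 h at 37 °C with Y-strain bloodstream trypomastigotes (parasite:host 10:1), washed, then exposed 168 h at 37 °C to serial dilutions, medium with compound renewed every 48 h. Giemsa stained; infected cells and parasites per infected cell scored in 200 host cells. EC50 from inhibition of infection index; two independent determinations.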

[11] = Drug metabolism in dog liver microsomes assessed as UGT-mediated metabolism by measuring compound remaining at 5 uM incubated for 15 mins in presence of UDPGA by UPLC-MS analysis; format: ADME, Canis lupus familiaris; conditions: read-out: Stability; outline: as §1
Cytochrome P450 [12] = target: T2, Cytochrome P450; test: Drug metabolism in human liver S9 fraction assessed as CYP450-mediated metabolism by measuring parent compound remaining at 5 uM incubated for 60 mins in presence of NADPH by UPLC-MS analysis; format: ADME, subcellular; conditions: read-out: Stability; outline: as §1
[13] = Drug metabolism in rat liver microsomes assessed as CYP450-mediated metabolism by measuring parent compound remaining at 5 uM incubated for 30 mins in presence of NADPH by UPLC-MS analysis; format: ADME; conditions: read-out: Stability; outline: as §1
[14] = Drug metabolism in mouse liver microsomes assessed as CYP450-mediated metabolism by measuring parent compound remaining at 5 uM incubated for 30 mins in presence of NADPH by UPLC-MS analysis; format: ADME; conditions: read-out: Stability; outline: as §1
Cytochrome P450 [15] = target: T2, Cytochrome P450; test: Drug metabolism in human liver S9 fraction assessed as CYP450-mediated metabolism by measuring parent compound remaining at 5 uM measured immediately in presence of NADPH by UPLC-MS analysis; format: ADME, subcellular; conditions: read-out: Stability; outline: as §1
[16] = Drug metabolism in rat liver microsomes assessed as CYP450-mediated metabolism by measuring parent compound remaining at 5 uM incubated for 60 mins in presence of NADPH by UPLC-MS analysis; format: ADME; conditions: read-out: Stability; outline: as §1
Trypanosoma cruzi [17] = test: In vivo antitrypanosomal activity against Trypanosoma cruzi Y trypomastigotes infected in Swiss mouse assessed as reduction in parasitemia at 25 mg/kg, po administered twice daily for 5 days with 2 days interval for 3 cycles in presence of cyclophosphamide by light microscopy; format: functional, organism-based
Outline: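 Infected mice were dosed orally at 25 mg/kg b.i.d. from 5 dpi, either for 5 days or for 15 days (3 × 5 days, 2 days apart). Mice with negative parasitemia up to 30 days post-treatment then received cyclophosphamide i.p. at 50 mg/kg/day. This was given in three cycles of 4 days, each followed by 3 drug-free days. Tail-vein blood parasitemia was then read by light microscopy.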

[18] = Drug metabolism in rat liver microsomes assessed as UGT-mediated metabolism by measuring compound remaining at 5 uM incubated for 60 mins in presence of UDPGA by UPLC-MS analysis; format: ADME; conditions: read-out: Stability; outline: as §1
[19] = Drug metabolism in mouse liver microsomes assessed as CYP450-mediated metabolism by measuring parent compound remaining at 5 uM measured immediately in presence of NADPH by UPLC-MS analysis; format: ADME; conditions: read-out: Stability; outline: as §1
[20] = Drug metabolism in dog liver microsomes assessed as CYP450-mediated metabolism by measuring parent compound remaining at 5 uM incubated for 60 mins in presence of NADPH by UPLC-MS analysis; format: ADME, Canis lupus familiaris; conditions: read-out: Stability; outline: as §1
[21] = Drug metabolism in dog liver microsomes assessed as UGT-mediated metabolism by measuring compound remaining at 5 uM measured immediately in presence of UDPGA by UPLC-MS analysis; format: ADME, Canis lupus familiaris; conditions: read-out: Stability; outline: as §1
[22] = Drug metabolism in mouse liver microsomes assessed as UGT-mediated metabolism by measuring compound remaining at 5 uM incubated for 30 mins in presence of UDPGA by UPLC-MS analysis; format: ADME; conditions: read-out: Stability; outline: as §1

- remaining at 0.25 h, 5 µM [2]: 99%
- remaining at 0.25 h, 5 µM (Cytochrome P450 [4]): 99%
- remaining at 0 min, 5 µM [5]: 100%
- EC50 (Trypanosoma cruzi [6]): > 70000 nM
- remaining at 0.5 h, 5 µM (Cytochrome P450 [7]): 96%
- remaining at 0.25 h, 5 µM [9]: 96%
- EC50 (Trypanosoma cruzi [10]): 89 nM
- remaining at 0.25 h, 5 µM [11]: 94%
- remaining at 1 h, 5 µM (Cytochrome P450 [12]): 92%
- remaining at 0.5 h, 5 µM [13]: 87%
- remaining at 0.5 h, 5 µM [14]: 95%
- remaining at 0 min, 5 µM (Cytochrome P450 [15]): 100%
- remaining at 1 h, 5 µM [16]: 85%
- remaining at 1 h, 5 µM [18]: 94%
- remaining at 0 min, 5 µM [19]: 100%
- remaining at 1 h, 5 µM [20]: 92%
- remaining at 0 min, 5 µM [21]: 100%
- remaining at 0.5 h, 5 µM [22]: 103%
Structure (SMILES): Nc1ccnc2c1c(I)cn2[C@@H]1O[C@H](CO)[C@@H](O)[C@H]1O
- EC50 [1]: > 400000 nM
- EC50 (Trypanosoma cruzi [3]): 40 nM
- Activity [8]: Non-Toxic
- Activity (Trypanosoma cruzi [17]): inactive
